Results published in ChEMBL document CHEMBL5674874, “BRD4 facilitates DNA damage response and represses CBX5/Heterochromatin protein 1 (HP1)” (Oncotarget, 2017).
Calls of active or inactive are those of the source. The calls are words filed in the database; no cut-off is given here.

What was measured:
IGROV-1 = assay: Induction of DNA damage response in human IGROV-1 cells assessed as CHK1 Ser345 phosphorylation at 2.5 uM in presence of 2.5 nM CHK1 inhibitor LY2606368 after 24 hrs by Western blot analysis; format: functional, cell-based
How it was run: (§1)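 Cells were exposed to JQ1 (2.5 μM) and/or LY2606368 (2.5 nM) for 24hr. Sub-confluent cells were lysed in 1% NP40 buffer with protease and phosphatase inhibitors, and protein was measured by BCA. Total lysates were blotted for phospho-CHK1 (Ser345) and CHK1 with GAPDH as loading control, using HRP chemiluminescence detection. Blots were repeated three times.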

A2780 [1] = assay: Induction of DNA damage response in human A2780 cells assessed as CHK1 Ser345 phosphorylation at 2.5 uM in presence of 2.5 nM CHK1 inhibitor LY2606368 after 24 hrs by Western blot analysis; format: functional, cell-based; how it was run: as §1
A2780 [2] = assay: Cytotoxicity against human A2780 cells assessed as reduction in cell viability after 3 days by XTT assay; format: functional, cell-based; details: A2780, 72 h
How it was run: (§2)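 Ovarian cancer lines in RPMI with 10% heat-inactivated FBS were seeded at 2,000-4000 cells/well in triplicate. Drug from DMSO stock was added 24hr later, and XTT was read 3 days after drug addition. Proliferation is relative to negative control, and IC50 was calculated from the individual XTT data points.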

OVCAR-5 [3] = assay: Induction of DNA damage response in human OVCAR-5 cells assessed as CHK1 Ser345 phosphorylation at 2.5 uM in presence of 2.5 nM CHK1 inhibitor LY2606368 after 24 hrs by Western blot analysis; format: functional, cell-based; how it was run: as §1
SK-OV-3 [4] = assay: Induction of DNA damage response in human SK-OV-3 cells assessed as CHK1 Ser345 phosphorylation at 2.5 uM in presence of 2.5 nM CHK1 inhibitor LY2606368 after 24 hrs by Western blot analysis; format: functional, cell-based; how it was run: as §1
[5] = target: Bromodomain-containing protein 4 (Homo sapiens) (UniProt O60885); details: OVCAR-8, dose 500.0 nM, time 24.0 hrs
[6] = target: Bromodomain-containing protein 4 (Homo sapiens) (UniProt O60885); details: OVCAR-8, dose 500.0 nM, time 24.0 hrs; remark: listed apart in the source
OVCAR-8 [7] = assay: Induction of DNA damage response in human OVCAR-8 cells assessed as CHK1 Ser345 phosphorylation at 2.5 uM in presence of 2.5 nM CHK1 inhibitor LY2606368 after 24 hrs by Western blot analysis; format: functional, cell-based; how it was run: as §1
OVCAR-8 [8] = assay: Effect on gamma-H2AX phosphorylation in nucleus of human OVCAR-8 cells at 2.5 uM for 20 hrs by immunofluorescent staining; format: functional, cell-based
How it was run: (§3)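 Cells were serum-starved for 16hr, then given JQ1 2.5 μM and/or LY2606368 10 nM for 20hr. They were fixed in 4% paraformaldehyde, permeabilized with 0.25% Triton X-100, and blocked in 10% goat serum. γ-H2AX (Ser139/Tyr142) antibody at 1:200 was applied for 2hr, then an Alexa Fluor secondary for 1hr at 4°C. Signal was read by flow cytometry.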

OVCAR-5 [9] = assay: Cytotoxicity against human OVCAR-5 cells assessed as reduction in cell viability after 3 days by XTT assay; format: functional, cell-based; details: OVCAR-5, 72 h; how it was run: as §2
OVCAR-3 [10] = assay: Induction of DNA damage response in human OVCAR-3 cells assessed as CHK1 Ser345 phosphorylation at 2.5 uM in presence of 2.5 nM CHK1 inhibitor LY2606368 after 24 hrs by Western blot analysis; format: functional, cell-based; how it was run: as §1
SK-OV-3 [11] = assay: Cytotoxicity against human SK-OV-3 cells assessed as reduction in cell viability after 3 days by XTT assay; format: functional, cell-based; details: SK-OV-3, 72 h; how it was run: as §2
OVCAR-3 [12] = assay: Cytotoxicity against human OVCAR-3 cells assessed as reduction in cell viability after 3 days by XTT assay; format: functional, cell-based; details: OVCAR-3, 72 h; how it was run: as §2
OVCAR-8 [13] = assay: Induction of cell cycle arrest in human OVCAR-8 cells assessed as accumulation of cells at G1 phase at 2.5 uM for 20 hrs by propidium iodide staining based flow cytometry; format: functional
OVCAR-8 [14] = assay: Cytotoxicity against human OVCAR-8 cells assessed as reduction in cell viability after 3 days by XTT assay; format: functional, cell-based; details: OVCAR-8, 72 h; how it was run: as §2
OVCAR-8 [15] = assay: Effect on gamma-H2AX expression in human OVCAR-8 cells at 2.5 uM for 20 hrs by immunofluorescent staining; format: functional, cell-based; how it was run: as §3
OVCAR-8 [16] = assay: Induction of abnormal nuclear morphology in human OVCAR-8 cells at 10 nM by immunostaining; format: functional, cell-based
How it was run: (§4)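 Ovcar8 cells were transfected with 20nM siRNA; for co-transfection, 10nM of each. At 24hr they were plated on coverslips, and 8hr later LY2606368 10nM was added for 24hr. Cells were fixed (4% paraformaldehyde), permeabilized (0.25% Triton X-100), blocked (10% goat serum) and stained for H3K4me3, γ-H2AX and DAPI. Sphericity is the ratio of two perpendicular nuclear diameters, over multiple fields of 10-40 cells.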

OVCAR-3 [17] = assay: Cytotoxicity against human OVCAR-3 cells assessed as reduction in cell viability at 10 nM in presence of siCBX5 after 3 days by XTT assay; format: functional, cell-based; details: time 3.0 day
How it was run: (§5)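 Cells were transfected with siRNA (final 20nM, DharmaFECT1) and seeded in 3 replicates 24hr later. Drug was added 24hr after seeding. Viability was read by XTT and normalized to siNeg-transfected cells.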

OVCAR-8 [18] = assay: Induction of abnormal nuclear morphology in human OVCAR-8 cells assessed as loss of nuclear roundness at 10 nM in presence of siCBX5 by immunostaining; format: functional, cell-based; how it was run: as §4
OVCAR-8 [19] = assay: Cytotoxicity against human OVCAR-8 cells assessed as reduction in cell viability at 10 nM in presence of siCBX5 after 3 days by XTT assay; format: functional, cell-based; details: time 3.0 day; how it was run: as §5
SK-OV-3 [20] = assay: Cytotoxicity against human SK-OV-3 cells assessed as reduction in cell viability at 10 nM in presence of siCBX5 after 3 days by XTT assay; format: functional, cell-based; details: time 3.0 day; how it was run: as §5
OVCAR-5 [21] = assay: Cytotoxicity against human OVCAR-5 cells assessed as reduction in cell viability at 10 nM in presence of siCBX5 after 3 days by XTT assay; format: functional, cell-based; details: time 3.0 day; how it was run: as §5

Question: How did the Activity (IGROV-1) turn out when Cc1sc2c(c1C)C(c1ccc(Cl)cc1)=N[C@@H](CC(=O)OC(C)(C)C)c1nnc(C)n1-2 was run?
Answer: inactive

Question: What about the Activity (A2780 [1]) of the same molecule?
Answer: inactive

Question: And the IC50 (A2780 [2])?
Answer: 100 nM

Question: What about the Activity (OVCAR-5 [3]) of the same molecule?
Answer: inactive

Question: What about the Activity (SK-OV-3 [4]) of the same molecule?
Answer: inactive

Question: What about the inhibition [5] of the same molecule?
Answer: Active

Question: What about the inhibition [6] of the same molecule?
Answer: Active

Question: What about the Activity (OVCAR-8 [7]) of the same molecule?
Answer: inactive

Question: And the Activity (OVCAR-8 [8])?
Answer: inactive

Question: And the IC50 (OVCAR-5 [9])?
Answer: 100 nM

Question: What about the Activity (OVCAR-3 [10]) of the same molecule?
Answer: inactive

Question: And the IC50 (SK-OV-3 [11])?
Answer: 100 nM

Question: And the IC50 (OVCAR-3 [12])?
Answer: 100 nM

Question: What about the Activity (OVCAR-8 [13]) of the same molecule?
Answer: Active

Question: And the IC50 (OVCAR-8 [14])?
Answer: 100 nM

Question: And the Activity (OVCAR-8 [15])?
Answer: inactive

Question: Which results are given for COc1cccc(OCCCN)c1-c1cc(Nc2cnc(C#N)cn2)n[nH]1 [PREXASERTIB]?
Answer: IC50 (A2780 [2]): 40 nM; IC25 (A2780 [2]; time 3 day): 10 nM; Activity (OVCAR-8 [16]): Active; Activity (OVCAR-3 [17]): inactive; IC50 (OVCAR-5 [9]): 3 nM; IC25 (OVCAR-5 [9]; time 3 day): 1.5 nM; Activity (OVCAR-8 [18]): inactive; Activity (OVCAR-8 [19]): inactive; Activity (SK-OV-3 [20]): inactive; Activity (OVCAR-5 [21]): inactive; IC50 (SK-OV-3 [11]): 10 nM; IC25 (SK-OV-3 [11]; time 3 day): 4 nM; IC50 (OVCAR-3 [12]): 12 nM; IC25 (OVCAR-3 [12]; time 3 day): 6 nM; IC50 (OVCAR-8 [14]): 10 nM; IC25 (OVCAR-8 [14]; time 3 day): 5 nM
